PGC1a acetyl up: raises PGC1a acetylation signal in U2OS cells. 350,000 tested, 0.21% active. AID 651723. U2OS PGC1a acetylation AlphaScreen, overnight. activation, % at 15.6 µM;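 active = every replicate reaching activation of at least 50%, whatever the mean replicate activation; inconclusive = replicates that disagree or another doubt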;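 also: hits raise the AlphaScreen acetylation signal above neutral controls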
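System: flag-PGC1a/GCN5 U2OS cells / Input: 7000 cells/well / Compound: single test concentration per compound / Incubation: overnight compound treatment, 37 °C / Technique: AlphaScreen on lysates with anti-acetyl-lysine antibody, acceptor and donor beads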
Hep G6PC suppr: PGC-1a acetylation activator altering hepatocyte G6PC expression. shares compounds with PGC1a acetyl up. primary mouse hepatocytes, G6PC mRNA qPCR, forskolin. G6PC suppression (normalized activity, % of positive control; higher = more suppression), % at 26 µM. 240 tested, under 10 active. AID 743463;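 active = dose curves showing G6PC suppression whose half-maximal dose is at most twice the top valid dose; inconclusive = flat curves with moderate negative activity, or unreliable fits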;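 also: G6PC expression relative to GAPDH housekeeping gene as delta delta Ct; 0% = median of neutral control wells and 100% = median of positive control wells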
Hep PCK1 suppr: hepatocyte PCK1 expression change via PGC-1a acetylation activation; primary mouse hepatocytes, PCK1 mRNA qPCR, forskolin-stimulated; PCK1 expression decrease, unspecified at 26 µM; 230 tested, under 10 active; AID 743465; shares compounds with PGC1a acetyl up;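 active = compounds lowering PCK1 expression whose fitted half-maximal concentration is at most twice the top tested dose; inconclusive = flat fit with moderate opposite-direction effect, or poor fit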;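 also: values are delta delta Ct of PCK1 relative to GAPDH; higher delta delta Ct means lower PCK1 expression so positive values indicate hits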
PGC1a hep suppr: PGC-1a acetylation activators affecting PGC-1a expression in hepatocytes; shares compounds with PGC1a acetyl up; 240 tested, under 10 active; AID 743467; max activity (PGC-1a expression decrease), %; primary mouse hepatocytes, PGC-1a mRNA qPCR, forskolin; top dose 26 µM;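 active = compound lowering PGC-1a expression with fitted half-maximal concentration at most twice its top tested dose; inconclusive = flat curve with moderate opposite-direction effect, or poor fit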;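 also: 0% = neutral control wells median and 100% = positive control wells median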
* marks the source's active call; other numbers are inactive results; i = inactive; u = inconclusive; [ ] = dose if it differs, or a comment. Not all results are given here.

SMILES | PGC1a acetyl up | others
C[C@H]1C[C@@H](C)C(=O)[C@@H]([C@H](O)CC2CC(=O)NC(=O)C2)C1 | -68
COc1ccc(CC2NCC(O)C2OC(C)=O)cc1 (centres undefined) | -92
CC1=NN(c2ccccc2)C(=O)/C1=C/c1c(O)[nH]c(=O)[nH]c1=O | -49
CCC1(CC)C(=O)C=CNC1=O | -56
C[C@@H]1CN([C@@H](C)CO)C(=O)c2c(c3ccccc3n2C)-c2ccccc2CO[C@@H]1CN(C)C(=O)Oc1ccccc1 | u | Hep G6PC suppr=488;Hep PCK1 suppr=u;PGC1a hep suppr=276
c1cc(CNCCc2ccc3c(c2)OCO3)ccn1 | -46
O=[N+]([O-])c1ccc(N2CCOCC2)c2c1no[n+]2[O-] | -84
Cn1ncnc2c(=O)n(C)c(=O)nc1-2 | -100
C[C@@H]1O[C@@H](O[C@@H]2C=C3CCC4C(CC[C@]5(C)[C@@H](c6ccc(=O)oc6)CC[C@]45O)[C@@]3(C)CC2)[C@H](O)[C@H](O)[C@H]1O (some centres undefined) | -60
CC1CC(C)CC(C)C(O)C(C#N)=CC=CCC(C2CCCC2C(=O)O)OC(=O)CC(O)C(C)C1 (centres undefined) | -60
O=C1/C(=C/c2ccccc2)C[C@@]2(O)[C@H]3Cc4ccc(O)c5c4[C@@]2(CCN3CC2CC2)C1O5 (some centres undefined) | -45
N#Cc1ccccc1NC(=O)CN1CC=C(c2ccccc2)CC1 | -47
C[C@@H]1O[C@@H](O[C@H]2C[C@@H](O)[C@]3(CO)[C@H]4[C@H](O)C[C@]5(C)[C@@H](C6=CC(=O)OC6)CC[C@]5(O)[C@@H]4CC[C@]3(O)C2)[C@H](O)[C@H](O)[C@H]1O | -83
CCN(CC)c1ccc(N=Cc2c(O)n(-c3ccc(OC)cc3)c(=O)[nH]c2=O)cc1 | -46
O=C1NC2C(=CC(O)C(O)C2O)c2cc3c(cc21)OCO3 (centres undefined) | -85
CCOc1ccccc1N=C1SCCCN1C | -97
Cc1cccc(C)c1-n1nnnc1C(c1ccccc1OC(F)(F)F)N1CCC(n2c(=O)[nH]c3ccccc32)CC1 (centres undefined) | 61* | Hep G6PC suppr=i;Hep PCK1 suppr=1187;PGC1a hep suppr=136
CNCC(=O)c1ccc(O)c(O)c1 | -55
COc1ccc(C[C@H]2NC[C@H](O)[C@H]2OC(C)=O)cc1 | -90
CCCN(CCC)[C@@H]1CCc2cccc(O)c2C1 | -42
C=C1C(=O)O[C@@H]2C[C@@H](C)[C@@H]3C=CC(=O)[C@@]3(C)[C@@H](O)[C@H]12 | -47
C[C@H]1CCC/C=C/[C@@H]2C[C@H](O)C[C@H]2[C@H](O)/C=C/C(=O)O1 | -69
Cc1ccc(N2C(=O)NC(=O)/C(=C/c3ccoc3)C2=O)cc1 | -50
C=C1C(=O)O[C@@H]2C[C@@H](C)[C@H]3C=CC(=O)[C@]3(O)C[C@@H]12 | 79*
C[C@@H]1C[C@@H]([C@H](O)CC2CC(=O)NC(=O)C2)C(=O)[C@@H](C)C1 | -73
SMILES | PGC1a acetyl up | others
O=C1NC2C(=CC(O)C(O)C2O)c2cc3c(c(O)c21)OCO3 (centres undefined) | -63
COCCCn1c(N)c(C(=O)Nc2ccccc2)c2nc3ccccc3nc21 | 51*
COC(=O)C1C2c3ccccc3OC1(C)N=c1s/c(=C/c3cn(C)nc3C)c(=O)n12 (centres undefined) | -46
COc1ccc(-n2c(O)c(C=NCCCn3ccnc3)c(=O)[nH]c2=O)cc1 | 68*
COc1ccc(OC(=O)N(C)C[C@H]2OCc3ccccc3-c3c(n(C)c4ccccc34)C(=O)N([C@H](C)CO)C[C@H]2C)cc1 | 173* | Hep G6PC suppr=1;Hep PCK1 suppr=9.7;PGC1a hep suppr=49
COc1ccc(C(c2nnnn2C2CCCCC2)N2CCC3(CC2)C(=O)NCN3c2ccccc2)cc1 (centres undefined) | 120*
CC1=CC(=C2C(=O)NC(=S)NC2=O)C=C(C(F)(F)F)N1Cc1ccccc1 | -88
CCOc1ccc(-c2cc(C)[n+](CCc3ccc(OC)c(OC)c3)c(-c3ccc(OCC)cc3)c2)cc1 | 230*
C=C1C(=O)OC2CC3(C)OC3CCC(C)=CC(OC(C)=O)C12 (centres undefined) | 118*
CCn1nc(-c2cccs2)nc2c(=O)n(C)c(=O)nc1-2 | -40
O=C1CN=C(c2ccccc2)c2cc([N+](=O)[O-])ccc2N1 | -46
CC1=CC(=O)C2=C(C)C[C@H](O)[C@@H]3[C@H](OC(=O)[C@H]3C)[C@@H]12 | -53
COc1ccc(OC(=O)N(C)C[C@H]2OCc3ccccc3-c3c(n(C)c4ccccc34)C(=O)N([C@@H](C)CO)C[C@H]2C)cc1 | 62* | Hep G6PC suppr=13;Hep PCK1 suppr=48;PGC1a hep suppr=46
CC(=O)OC1CC2(O)C3CCC4CC(O)CCC4(C)C3CCC2(C)C1C1=CC(=O)OC1 (centres undefined) | -65
NC1C2CN3CCN(C2)CC1(c1ccccc1)C3 (centres undefined) | -52
Cc1ccc(OC(=O)N(C)C[C@H]2OCc3ccccc3-c3c(n(C)c4ccccc34)C(=O)N([C@@H](C)CO)C[C@H]2C)cc1 | 82* | Hep G6PC suppr=109[23.5 µM];Hep PCK1 suppr=84[23.5 µM];PGC1a hep suppr=104
O=C1NCN(c2ccccc2)C12CCN(C(c1cc3ccccc3o1)c1nnnn1C1CCCCC1)CC2 (centres undefined) | 84*
CCC1(OC(=O)CN)C(=O)OCc2c1cc1n(c2=O)Cc2cc3ccccc3nc2-1 (centres undefined) | -43
O=c1[nH]c2ccccc2n1C1CCN(C(c2cc3ccccc3o2)c2nnnn2Cc2ccccc2)CC1 (centres undefined) | -49
Oc1ccc2c3c1O[C@H]1[C@@H](O)CC[C@@]4(O)[C@@H](C2)N(CC2CCC2)CC[C@]314 | -57
CCOCCN1CCC(OC(C)=O)C(C)C1 (centres undefined) | -42
COc1ccc(C(c2ccc(OC)cc2)C(Cl)(Cl)Cl)cc1 | 93*
CC1=CC2OC3CC4OC(=O)C=CC=CC(C(C)O)OCC(O)C(C)CC(=O)OCC2(CC1O)C4(C)C31CO1 (centres undefined) | -81
C=C1C(=O)OC2CC3(C)OC3C3OC3C3=CC(OC3=O)C12 (centres undefined) | 85*
CC(=O)OC1C(O)C(C)OC(OC2C(OC(=O)C3CCC4C(C3)OC3(CC(OC(=O)/C=C/c5ccccc5)C(C)CO3)C43CO3)OC(C)C(O)C2OC(C)=O)C1O (centres undefined) | -78

Screens deposited in PubChem BioAssay by Broad Institute.
